Experimental data from ChEMBL document CHEMBL1137992, “Long hydrocarbon chain keto diols and diacids that favorably alter lipid disorders in vivo” (J Med Chem, 2004).

Experiments:
Assay type in all cases: functional
Rattus norvegicus [1] = assay: Amount of HDL-cholesterol in obese Zucker rats at pre-treatment at a dose of 0 mg/kg/day
How it was run: (§1)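 Female Zucker fatty rats [Crl:(Zuc)-faBR], 10–12 weeks old (400–500 g), dosed once daily by oral gavage in 20% EtOH/80% PEG-200 (dose volume 0.25% of body weight). Rats were fasted 6 h and bled before dosing and at day 7 (orbital plexus), and at day 14 (cardiac puncture). Serum cholesterol fractions came from Superose 6 gel-filtration lipoprotein profiles (% peak area × serum total cholesterol). Values are mean ± SEM.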

Rattus norvegicus [2] = assay: Amount of glucose in obese Zucker rats after 1 week of treatment at a dose of 30 mg/kg/day
How it was run: (§2)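 Female Zucker fatty rats [Crl:(Zuc)-faBR], 10–12 weeks old (400–500 g), gavaged daily with vehicle (20% EtOH/80% PEG-200, 0.25% of body weight) or compound. After a 6-h fast, blood glucose was read by glucometer from tail-prick blood of unanesthetized rats before dosing and after 1 and 2 weeks. Values are mean ± SEM.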

Rattus norvegicus [3] = assay: Percent decrease in insulin in obese Zucker rats after 2 weeks of treatment at a dose of 0 mg/kg/day; parameters: scale not given: the % may be the effect or the level left
How it was run: (§3)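 Female Zucker fatty rats [Crl:(Zuc)-faBR], 10–12 weeks, 400–500 g, acclimated 7 days on chow. Compound or vehicle (20% EtOH/80% PEG-200) given by daily oral gavage for 2 weeks, 0–100 mg/kg/day. After a 6 h fast, blood was taken before dosing, at 1 wk and at 2 wk. Serum lipids, NEFA and insulin (ELISA) were measured; glucose by glucometer. HDL/non-HDL-C came from Superose 6 gel-filtration profiles. Values are % change from pretreatment, mean ± SEM.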

Rattus norvegicus [4] = assay: Percent decrease in non-HDL-cholesterol in obese Zucker rats after 2 weeks of treatment at a dose of 100 mg/kg/day; parameters: scale not given: the % may be the effect or the level left; how it was run: as §3
Rattus norvegicus [5] = assay: Percent increase in HDL-cholesterol in obese Zucker rats after 2 weeks of treatment at a dose of 100 mg/kg/day; how it was run: as §3
Rattus norvegicus [6] = assay: Percent decrease in non-HDL-cholesterol in obese Zucker rats after 1 week of treatment at a dose of 100 mg/kg/day; parameters: scale not given: the % may be the effect or the level left; how it was run: as §3
Rattus norvegicus [7] = assay: Percentage change of HDL cholesterol levels in obese female Zucker rats after 2 weeks of pre-treatment at a dose of 100 mg/kg/day
How it was run: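 Obese female Zucker fatty rats were gavaged once daily with 30 or 100 mg/kg/day in 20% EtOH/80% PEG-200 for 2 weeks. Sera were collected after a 6 h fast, before dosing, at 1 week (orbital plexus) and at 2 weeks (cardiac puncture). HDL-C was total cholesterol multiplied by HDL area fraction from gel-filtration lipoprotein profiles. Reported as % change from pretreatment ± SEM.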

Rattus norvegicus [8] = assay: Amount of non-HDL-cholesterol in obese Zucker rats after 2 weeks of treatment at a dose of 3 mg/kg/day
How it was run: (§4)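 Female obese Zucker fatty rats [Crl:(Zuc)-faBR], 10–12 weeks old (400–500 g), on chow. Compound in 20% EtOH/80% PEG-200 (v/v) given by daily oral gavage. After a 6-h fast, serum was taken before dosing and at 7 days (orbital plexus), and at 14 days (cardiac puncture). Lipoprotein cholesterol came from Superose 6HR gel-filtration profiles × serum total cholesterol. Mean ± SEM.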

Rattus norvegicus [9] = assay: Amount of non-HDL-cholesterol in obese Zucker rats after 1 week of treatment at a dose of 100 mg/kg/day; how it was run: as §1
Rattus norvegicus [10] = assay: Amount of triglycerides in obese Zucker rats after 2 weeks of treatment at a dose of 0 mg/kg/day
How it was run: (§5)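 Female Zucker fatty rats [Crl:(Zuc)-faBR], 10–12 weeks old (400–500 g), dosed once daily by oral gavage in 20% EtOH/80% PEG-200 for up to 14 days. After a 6-h fast, serum was taken pre-dose, at day 7 (orbital venous plexus, O2/CO2 anaesthesia) and at day 14 (cardiac puncture), stored at −80 °C, and assayed on a Hitachi 912 automatic analyzer. Mean ± SEM.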

Rattus norvegicus [11] = assay: Amount of nonesterified fatty acids in obese Zucker rats after 1 week of treatment at a dose of 10 mg/kg/day; how it was run: as §5
Rattus norvegicus [12] = assay: Amount of glucose in obese Zucker rats after 2 weeks of treatment at a dose of 10 mg/kg/day; how it was run: as §2
Rattus norvegicus [13] = assay: Amount of triglycerides in obese Zucker rats at pre-treatment at a dose of 100 mg/kg/day; how it was run: as §5
Rattus norvegicus [14] = assay: Percent decrease in nonesterified fatty acids in obese Zucker rats after 1 week of treatment at a dose of 30 mg/kg/day; parameters: scale not given: the % may be the effect or the level left; how it was run: as §3
Rattus norvegicus [15] = assay: Amount of non-HDL-cholesterol in obese Zucker rats at pre-treatment at a dose of 10 mg/kg/day; how it was run: as §4
Rattus norvegicus [16] = assay: Percent decrease in triglycerides in obese Zucker rats after 1 week of treatment at a dose of 100 mg/kg/day; parameters: scale not given: the % may be the effect or the level left; how it was run: as §3
Rattus norvegicus [17] = assay: Percent decrease in insulin in obese Zucker rats after 1 week of treatment at a dose of 10 mg/kg/day; parameters: scale not given: the % may be the effect or the level left; how it was run: as §3
Rattus norvegicus [18] = assay: Percent increase in non-HDL-cholesterol in obese Zucker rats after 2 weeks of treatment at a dose of 0 mg/kg/day; how it was run: as §3
Rattus norvegicus [19] = assay: Percent increase in glucose in obese Zucker rats after 2 weeks of treatment at a dose of 3 mg/kg/day; how it was run: as §3
Rattus norvegicus [20] = assay: Percent decrease in nonesterified fatty acids in obese Zucker rats after 1 week of treatment at a dose of 3 mg/kg/day; parameters: scale not given: the % may be the effect or the level left; how it was run: as §3
Rattus norvegicus [21] = assay: Percent decrease in glucose in obese Zucker rats after 1 week of treatment at a dose of 100 mg/kg/day; parameters: scale not given: the % may be the effect or the level left; how it was run: as §3
Rattus norvegicus [22] = assay: Percent decrease in insulin in obese Zucker rats after 1 week of treatment at a dose of 100 mg/kg/day; parameters: scale not given: the % may be the effect or the level left; how it was run: as §3
Rattus norvegicus [23] = assay: Percent decrease in nonesterified fatty acids in obese Zucker rats after 1 week of treatment at a dose of 10 mg/kg/day; parameters: scale not given: the % may be the effect or the level left; how it was run: as §3
Rattus norvegicus [24] = assay: Percent increase in non-HDL-cholesterol in obese Zucker rats after 2 weeks of treatment at a dose of 10 mg/kg/day; how it was run: as §3
Rattus norvegicus [25] = assay: Percent increase in triglycerides in obese Zucker rats after 1 week of treatment at a dose of 0 mg/kg/day; how it was run: as §3
Rattus norvegicus [26] = assay: Percent increase in HDL-cholesterol in obese Zucker rats after 2 weeks of treatment at a dose of 10 mg/kg/day; how it was run: as §3
Rattus norvegicus [27] = assay: Percent decrease in nonesterified fatty acids in obese Zucker rats after 2 weeks of treatment at a dose of 3 mg/kg/day; parameters: scale not given: the % may be the effect or the level left; how it was run: as §3
Rattus norvegicus [28] = assay: Percent decrease in nonesterified fatty acids in obese Zucker rats after 2 weeks of treatment at a dose of 30 mg/kg/day; parameters: scale not given: the % may be the effect or the level left; how it was run: as §3
Rattus norvegicus [29] = assay: Percent increase in non-HDL-cholesterol in obese Zucker rats after 1 week of treatment at a dose of 0 mg/kg/day; how it was run: as §3
Rattus norvegicus [30] = assay: Percent increase in nonesterified fatty acids in obese Zucker rats after 2 weeks of treatment at a dose of 3 mg/kg/day; how it was run: as §3
Rattus norvegicus [31] = assay: Percent increase in nonesterified fatty acids in obese Zucker rats after 2 weeks of treatment at a dose of 0 mg/kg/day; how it was run: as §3
Rattus norvegicus [32] = assay: Percent increase in nonesterified fatty acids in obese Zucker rats after 2 weeks of treatment at a dose of 100 mg/kg/day; how it was run: as §3
Rattus norvegicus [33] = assay: Percent decrease in HDL-cholesterol in obese Zucker rats after 2 weeks of treatment at a dose of 3 mg/kg/day; parameters: scale not given: the % may be the effect or the level left; how it was run: as §3

Structure (SMILES) | Activity (Rattus norvegicus [2]) | Activity (Rattus norvegicus [4]) | Activity (Rattus norvegicus [8]) | Activity (Rattus norvegicus [9]) | Activity (Rattus norvegicus [12]) | Activity (Rattus norvegicus [14]) | Activity (Rattus norvegicus [15]) | Activity (Rattus norvegicus [18]) | Activity (Rattus norvegicus [23]) | Activity (Rattus norvegicus [25]) | Activity (Rattus norvegicus [26]) | Activity (Rattus norvegicus [29]) | other results
CC(C)(CCCCC(=O)CCCCC(C)(C)C(=O)O)C(=O)O | 115 mg/dL | -29% | 24 mg/dL | 18 mg/dL | 113 mg/dL | -29% | 40 mg/dL | – | – | – | – | – | Activity (Rattus norvegicus [1]): 39 mg/dL; Activity (Rattus norvegicus [3]): -31%; Activity (Rattus norvegicus [5]): 79%; Activity (Rattus norvegicus [6]): -42%; Change (Rattus norvegicus [7]): 78%; Activity (Rattus norvegicus [10]): 1140 mg/dL; Activity (Rattus norvegicus [11]): 0.92 mg/dL; Activity (Rattus norvegicus [13]): 964 mg/dL; Activity (Rattus norvegicus [16]): -60%; Activity (Rattus norvegicus [17]): -27%
CC(C)(CCCCCC(=O)CCCCCC(C)(C)C(=O)O)C(=O)O | – | -88% | – | – | – | – | – | 40% | -17% | 18% | 60% | 45% | Activity (Rattus norvegicus [19]): 8%; Activity (Rattus norvegicus [20]): -15%; Activity (Rattus norvegicus [21]): -21%; Activity (Rattus norvegicus [22]): -46%; Activity (Rattus norvegicus [24]): 55%; Activity (Rattus norvegicus [27]): -23%; Activity (Rattus norvegicus [28]): -49%
CC(C)(CO)CCCCC(=O)CCCCC(C)(C)CO | 112 mg/dL | – | 22 mg/dL | 23 mg/dL | 110 mg/dL | -21% | 25 mg/dL | 20% | -18% | 19% | 15% | 44% | Activity (Rattus norvegicus [30]): 45%; Activity (Rattus norvegicus [31]): 33%; Activity (Rattus norvegicus [32]): -33%; Activity (Rattus norvegicus [33]): -19%
